Measurements reported in ChEMBL document CHEMBL1124192, “Cyclopentenylcytosine. A carbocyclic nucleoside with antitumor and antiviral properties” (J Med Chem, 1988).
Values after ≈ are worked out from the molar mass of the structure shown. Values joined by “and” are separate entries in the source; they are usually repeats but may differ in a detail not shown here. Identical values can stand only once.

Key:
Cytomegalovirus [1] = test: Log value for antiviral activity against Cytomegalovirus (AD169) from MRC5 diploid human embryonic lung cells at 0.1 ug/mL; assay type: functional
Outline: (§1)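 CMV AD169 yield reduction in MRC5 cells. Subconfluent monolayers infected at MOI 0.2 PFU/cell for 1.5 h at 37 °C, rinsed, then fed drug in MEM + 2% FBS, in duplicate. Drug refed on day 3, cultures harvested on day 6 by freeze-thaw and pooled. Yield titrated by plaque assay under 0.25% agarose overlay for 5–6 days, then formalin-fixed and methylene blue-stained for plaque counts.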

Cytomegalovirus [2] = test: Log value for antiviral activity against Cytomegalovirus (AD169) from MRC5 diploid human embryonic lung cells at 0.32 ug/mL; assay type: functional; outline: as §1
Cytomegalovirus [3] = test: Log value for antiviral activity against Cytomegalovirus (AD169) from MRC5 diploid human embryonic lung cells at 100 ug/mL; assay type: functional; outline: as §1
Cytomegalovirus [4] = test: Log value for antiviral activity against Cytomegalovirus (AD169) from MRC5 diploid human embryonic lung cells at 1 ug/mL; assay type: functional; outline: as §1
Cytomegalovirus [5] = test: Log value for antiviral activity against Cytomegalovirus (AD169) from MRC5 diploid human embryonic lung cells at 3.2 ug/mL; assay type: functional; outline: as §1
Cytomegalovirus [6] = test: Log value for antiviral activity against Cytomegalovirus (AD169) from MRC5 diploid human embryonic lung cells at 320 ug/mL; assay type: functional; outline: as §1
Cytomegalovirus [7] = test: Log value for antiviral activity against Cytomegalovirus (AD169) from MRC5 diploid human embryonic lung cells at 32 ug/mL; assay type: functional; outline: as §1
[8] = test system: unidentified influenza virus; test: Inhibitory dose of compound required to inhibit cytopathogenic effects of influenza virus with A2/Aichi/2/68 strain in MDCK cells; assay type: functional; conditions: read-out: ID50 (the source's name)
L1210 [9] = test: Compound was tested for antitumor activity against L1210 leukemia in mouse at dose 2.25 mg/kg administered intraperitoneally in experiment 1; assay type: functional; conditions: L1210, ip, route intraperitoneal
Outline: (§2)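 Mice bearing L1210, L1210/ara-C, P388 or P388/ara-C leukaemia. Tumour implanted at the site each line names: ip, sc or ic. Drug given ip in physiologic saline on a QD1-9 schedule, at several dose levels per experiment. Life-span runs ended on day 30. Read-out is median % increase in life span versus tumoured untreated controls, with long-term survivors included.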

L1210 [10] = test: (§3) Log cell kill at the end of treatment at dose 1 mg/kg administered intraperitoneally; assay type: functional, Mus musculus; conditions: route intraperitoneal
P388 [11] = test: as §3; assay type: functional, Mus musculus; conditions: route intraperitoneal
L1210 [12] = test: Compound was tested for antitumor activity against L1210/ara-C leukemia in mouse at dose 1.5 mg/kg administered intraperitoneally; assay type: functional; conditions: L1210, ip, route intraperitoneal; outline: as §2
L1210 [13] = test: Compound was tested for antitumor activity against L1210/ara-C leukemia in mouse at dose 1 mg/kg administered intraperitoneally; assay type: functional; conditions: L1210, ip, route intraperitoneal; outline: as §2
L1210 [14] = test: Compound was tested for antitumor activity against L1210/ara-C leukemia in mouse at dose 2.25 mg/kg administered intraperitoneally; assay type: functional; conditions: L1210, ip, route intraperitoneal; outline: as §2
L1210 [15] = test: Median percent increase in life span of tumored, treated mice relative to tumored, untreated controls after intraperitoneal dose 1 mg/kg daily (1-9 days); assay type: functional; conditions: Mus musculus, L1210, ip
L1210 [16] = test: Median percent increase in life span of tumored, treated mice relative to tumored, untreated controls after intraperitoneal dose 4 mg/kg daily (every 4th day); assay type: functional; conditions: Mus musculus, L1210, ip
L1210 [17] = test: Number of 60-day survivors out of 10 tested at dose 2.25 mg/kg administered intraperitoneally; assay type: functional, Mus musculus; conditions: route intraperitoneal
L1210 [18] = test: Number of 60-day survivors out of 9 tested at dose 1.5 mg/kg administered intraperitoneally; assay type: functional, Mus musculus; conditions: route intraperitoneal
M5076 = test: Log cell kill at the end of treatment at dose 0.5 mg/kg administered intraperitoneally; assay type: functional, Mus musculus; conditions: route intraperitoneal
L1210 [19] = test: Compound was tested for antitumor activity against L1210 leukemia in mouse at dose 1 mg/kg administered intraperitoneally in experiment 1; assay type: functional; conditions: L1210, ip, route intraperitoneal; outline: as §2
Mus musculus [20] = test: Compound was tested for antitumor activity against human MX-1 mammary tumor xenografts in athymic mice at dose 1.5 mg/kg administered subrenal capsule in experiment 1; assay type: functional
Mus musculus [21] = test: Compound was tested for antitumor activity against human A549 lung tumor xenografts in athymic mice at dose 1.5 mg/kg administered subrenal capsule in experiment 1; assay type: functional
Mus musculus [22] = test: Compound was tested for antitumor activity against human A549 lung tumor xenografts in athymic mice at dose 2 mg/kg administered subrenal capsule in experiment 2; assay type: functional
Mus musculus [23] = test: Compound was tested for antitumor activity against human LOX melanoma tumor xenografts in athymic mice at dose 1.5 mg/kg administered intraperitoneally in experiment 2; assay type: functional; conditions: ip, route intraperitoneal
Outline: (§4)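 Athymic mice carrying human LOX melanoma. Drug given ip in saline on a QD1-9 schedule, at several dose levels. Life-span experiment ended on day 30. Read-out is % increase in life span versus untreated tumoured controls, with long-term survivors included.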

Mus musculus [24] = test: Compound was tested for antitumor activity against human LOX melanoma tumor xenografts in athymic mice at dose 1 mg/kg administered intraperitoneally in experiment 1; assay type: functional; conditions: ip, route intraperitoneal; outline: as §4
Mus musculus [25] = test: Compound was tested for antitumor activity against human LOX melanoma tumor xenografts in athymic mice at dose 2.25 mg/kg administered intraperitoneally; assay type: functional; conditions: ip, route intraperitoneal; outline: as §4
P388 [26] = test: Compound was tested for antitumor activity against P388 leukemia in mouse at dose 1.5 mg/kg administered intraperitoneally in experiment 2; assay type: functional; conditions: P388, ip, route intraperitoneal; outline: as §2
[27] = test system: Vesicular stomatitis virus; test: Tested for inhibition of virus-induced cytopathogenic effect and cytotoxicity of compound against vesicular stomatitis RNA virus with indiana strain in L929 cell; assay type: functional
Human alphaherpesvirus 3 [28] = test: Compound was tested for antiviral activity against Varicella-Zoster from human diploid foreskin cells in mono layer culture at 3.2 ug/ml; assay type: functional
Outline: (§5)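 VZV isolate DM625 on Huf cells (human diploid foreskin monolayers). Inoculum was left on after 1 h adsorption at 37 °C. Drug overlay in MEM + 2% FBS without agarose, refed with fresh drug at 72 h, in 2% CO2. Cells fixed in 10% formalin and stained with methylene blue; plaques counted day 6. % plaque reduction versus untreated virus controls, triplicates.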

Human alphaherpesvirus 3 [29] = test: Compound was tested for antiviral activity against Varicella-Zoster from human diploid foreskin cells in mono layer culture at 32 ug/ml; assay type: functional; outline: as §5
Vero [30] = test: Cytotoxicity of compound was determined by reduction in number of viable vero monolayer cells after treatment with 0.1 ug/mL for 4 days; assay type: functional, Chlorocebus sabaeus
Outline: (§6)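 Vero monolayers in duplicate cultures, exposed to each drug concentration in medium at 37 °C in a CO2 incubator for 4 days. Viable cells counted by trypan blue exclusion, and % reduction calculated against untreated control cultures.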

Vero [31] = test: Cytotoxicity of compound was determined by reduction in number of viable vero monolayer cells after treatment with 1 ug/mL for 4 days; assay type: functional, Chlorocebus sabaeus; outline: as §6
Vero [32] = test: Cytotoxicity of compound was determined by reduction in number of viable vero monolayer cells after treatment with 100 ug/mL for 4 days; assay type: functional, Chlorocebus sabaeus; outline: as §6
Human alphaherpesvirus 3 [33] = test: Compound was tested for antiviral activity against Varicella-Zoster from human diploid foreskin cells in mono layer culture at 0.1 ug/ml; assay type: functional; outline: as §5
[34] = Ratio of minimum drug concentration to ID50 of the compound(Asibi strain); assay type: ADME; conditions: read-out: Therapeutic index
[35] = Ratio of minimum drug concentration to ID50 of the compound (Indiana strain); assay type: ADME
[36] = Ratio of minimum drug concentration to ID50 of the compound ([…] strain); assay type: ADME; conditions: read-out: Therapeutic index
Human alphaherpesvirus 3 [37] = test: Compound was tested for antiviral activity against Varicella-Zoster from human diploid foreskin cells in mono layer culture at 0.32 ug/ml; assay type: functional; outline: as §5

Structure (SMILES): Nc1ccn([C@@H]2C=C(CO)[C@@H](O)[C@H]2O)c(=O)n1
- Reduction in virus yield (Cytomegalovirus [1]): 0.8 pfu/ml
- Reduction in virus yield (Cytomegalovirus [2]): 1.3 pfu/ml
- Reduction in virus yield (Cytomegalovirus [3]): 2 pfu/ml
- Reduction in virus yield (Cytomegalovirus [4]): 1.4 pfu/ml
- Reduction in virus yield (Cytomegalovirus [5]): 1.5 pfu/ml
- Reduction in virus yield (Cytomegalovirus [6]): 5.3 pfu/ml
- Reduction in virus yield (Cytomegalovirus [7]): 2 pfu/ml
- IC50 [8]: 18.2 µg/mL (≈ 76.1 µM)
- ILS at 2.25 mg/kg (L1210 [9]): 125%
- LCK (L1210 [10]): >6 and >5.8
- LCK (P388 [11]): 0.9
- ILS at 1.5 mg/kg (L1210 [12]): > 650%
- ILS at 1 mg/kg (L1210 [13]): > 650%
- ILS at 2.25 mg/kg (L1210 [14]): > 650%
- ILS at 1 mg/kg (L1210 [15]): 124%
- ILS at 4 mg/kg (L1210 [16]): 91%
- No. of survivors (L1210 [17]): 6
- No. of survivors (L1210 [18]): 5 count
- LCK (M5076): -2
- ILS at 1 mg/kg (L1210 [19]): 212%
- ILS at 1.5 mg/kg (Mus musculus [20]): 100%
- ILS at 1.5 mg/kg (Mus musculus [21]): -59%
- ILS at 2 mg/kg (Mus musculus [22]): 92%
- ILS at 1.5 mg/kg (Mus musculus [23]): 80%
- ILS at 1 mg/kg (Mus musculus [24]): 119%
- ILS at 2.25 mg/kg (Mus musculus [25]): 58%
- ILS at 1.5 mg/kg (P388 [26]): 69%
- Virus rating [27]: 2.4 and 3
- Plaque reduction (Human alphaherpesvirus 3 [28]): 33%
- Plaque reduction (Human alphaherpesvirus 3 [29]): 36%
- Reduction (Vero [30]): 50%
- Reduction (Vero [31]): 61%
- Reduction (Vero [32]): 66%
- Plaque reduction (Human alphaherpesvirus 3 [33]): 21%
- selectivity ratio [34]: 0.1
- Therapeutic index [35]: 0.4
- selectivity ratio ([35]; read-out: Therapeutic index): 0.6
- selectivity ratio [36]: 3.1
- Plaque reduction (Human alphaherpesvirus 3 [37]): 33%
